Test results reported in ChEMBL document CHEMBL3526049 (Drug Metab Dispos, 2012).

Key:
[1] = Oral bioavailability in wild-type Sprague-Dawley rat at 10 mg/kg by LC-MS/MS analysis; assay type: ADME, organism-based; conditions: in vivo
How it was run: (§1)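 Male Sprague-Dawley rats (knockout or wild type matched for age and weight), femoral artery and vein cannulated, at least 2 days recovery. Crossover design: IV bolus 1 mg/kg on day 0 (saline with 0.2 M equivalents HCl), oral gavage 10 mg/kg on day 3 (water with 0.2 M equivalents HCl). Arterial plasma sampled to 24 h (Mdr1a oral arm to 4 h). Analysed by LC-MS/MS and noncompartmental analysis.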

[2] = AUC (infinity) in BCRP knockout Sprague-Dawley rat at 1 mg/kg, iv by LC-MS/MS analysis; assay type: ADME, organism-based; parameters: time infinity, dose 1 mg/kg, route intravenous; conditions: plasma
Rattus norvegicus [3] = test: Toxicity in MDR1A knockout Sprague-Dawley rat assessed as mortality at 10 mg/kg, po after 4 hrs; assay type: organism-based; parameters: dose 10 mg/kg, route oral; conditions: in vivo
How it was run: (§2)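 Independent veterinary staff recorded clinical central signs. After oral dosing, animals were observed 1–2 h post-dose and again at 4 h, when sampling stopped and the animals were discontinued.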

[4] = Cmax in MDR1A knockout Sprague-Dawley rat at 10 mg/kg, po by LC-MS/MS analysis; assay type: ADME, organism-based; parameters: dose 10 mg/kg, route oral; conditions: in vivo; how it was run: as §1
[5] = Volume of distribution at steady state in BCRP knockout Sprague-Dawley rat at 1 mg/kg, iv by LC-MS/MS analysis; assay type: ADME, organism-based; parameters: dose 1 mg/kg, route intravenous; conditions: in vivo, read-out: Vdss; how it was run: as §1
[6] = Half life in MRP2 knockout Sprague-Dawley rat at 10 mg/kg, po by LC-MS/MS analysis; assay type: ADME, organism-based; parameters: dose 10 mg/kg, route oral; conditions: in vivo; how it was run: as §1
in vivo [7] = conditions: Sprague-Dawley, rat, plasma, po, 10 mg/kg
in vivo [8] = conditions: Sprague-Dawley, rat, plasma, po, 10 mg/kg; remark: listed apart in the source
[9] = Volume of distribution at steady state in MRP2 knockout Sprague-Dawley rat at 1 mg/kg, iv by LC-MS/MS analysis; assay type: ADME, organism-based; parameters: dose 1 mg/kg, route intravenous; conditions: in vivo, read-out: Vdss; how it was run: as §1
[10] = Half life in wild-type Sprague-Dawley rat at 1 mg/kg, iv by LC-MS/MS analysis; assay type: ADME, organism-based; parameters: dose 1 mg/kg, route intravenous; conditions: in vivo; how it was run: as §1
[11] = Cmax in wild-type Sprague-Dawley rat at 10 mg/kg, po by LC-MS/MS analysis; assay type: ADME, organism-based; parameters: dose 10 mg/kg, route oral; conditions: in vivo; how it was run: as §1
[12] = Half life in MDR1A knockout Sprague-Dawley rat at 1 mg/kg, iv by LC-MS/MS analysis; assay type: ADME, organism-based; parameters: dose 1 mg/kg, route intravenous; conditions: in vivo; how it was run: as §1
[13] = Volume of distribution at steady state in MDR1A knockout Sprague-Dawley rat at 1 mg/kg, iv by LC-MS/MS analysis; assay type: ADME, organism-based; parameters: dose 1 mg/kg, route intravenous; conditions: in vivo, read-out: Vdss; how it was run: as §1
Rattus norvegicus [14] = test: Toxicity in MDR1A knockout Sprague-Dawley rat assessed as lethargic behavior at 1 mg/kg, iv; assay type: organism-based; parameters: dose 1 mg/kg, route intravenous; conditions: in vivo
[15] = Cmax in MRP2 knockout Sprague-Dawley rat at 10 mg/kg, po by LC-MS/MS analysis; assay type: ADME, organism-based; parameters: dose 10 mg/kg, route oral; conditions: in vivo; how it was run: as §1
[16] = Tmax in MRP2 knockout Sprague-Dawley rat at 10 mg/kg, po by LC-MS/MS analysis; assay type: ADME, organism-based; parameters: dose 10 mg/kg, route oral; conditions: in vivo; how it was run: as §1
[17] = Tmax in MDR1A knockout Sprague-Dawley rat at 10 mg/kg, po by LC-MS/MS analysis; assay type: ADME, organism-based; parameters: dose 10 mg/kg, route oral; conditions: in vivo; how it was run: as §1
[18] = Half life in MRP2 knockout Sprague-Dawley rat at 1 mg/kg, iv by LC-MS/MS analysis; assay type: ADME, organism-based; parameters: dose 1 mg/kg, route intravenous; conditions: in vivo
How it was run: as §1, with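 “HCl).” for “HCl). Arterial plasma sampled to 24 h (Mdr1a oral arm to 4 h).”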

in vivo [19] = conditions: Sprague-Dawley, rat, plasma, po, 10 mg/kg; remark: listed apart in the source
Rattus norvegicus [20] = test: Toxicity in MDR1A knockout Sprague-Dawley rat assessed as eye protrusion at 10 mg/kg, po after 1 to 2 hrs; assay type: organism-based; parameters: dose 10 mg/kg, route oral; conditions: in vivo; how it was run: as §2
Rattus norvegicus [21] = test: Toxicity in MDR1A knockout Sprague-Dawley rat assessed as lacrimation at 10 mg/kg, po after 1 to 2 hrs; assay type: organism-based; parameters: dose 10 mg/kg, route oral; conditions: in vivo; how it was run: as §2
[22] = Volume of distribution at steady state in wild-type Sprague-Dawley rat at 1 mg/kg, iv by LC-MS/MS analysis; assay type: ADME, organism-based; parameters: dose 1 mg/kg, route intravenous; conditions: in vivo, read-out: Vdss; how it was run: as §1
[23] = Half life in wild-type Sprague-Dawley rat at 10 mg/kg, po by LC-MS/MS analysis; assay type: ADME, organism-based; parameters: dose 10 mg/kg, route oral; conditions: in vivo; how it was run: as §1
Rattus norvegicus [24] = test: Toxicity in MDR1A knockout Sprague-Dawley rat assessed as shallow breathing at 10 mg/kg, po after 1 to 2 hrs; assay type: organism-based; parameters: dose 10 mg/kg, route oral; conditions: in vivo; how it was run: as §2
[25] = Half life in BCRP knockout Sprague-Dawley rat at 1 mg/kg, iv by LC-MS/MS analysis; assay type: ADME, organism-based; parameters: dose 1 mg/kg, route intravenous; conditions: in vivo; how it was run: as §1
in vivo [26] = conditions: Sprague-Dawley, rat, po, 10 mg/kg
Rattus norvegicus [27] = test: Toxicity in MDR1A knockout Sprague-Dawley rat assessed as stupor at 10 mg/kg, po after 4 hrs; assay type: organism-based; parameters: dose 10 mg/kg, route oral; conditions: in vivo; how it was run: as §2
[28] = AUC (infinity) in MRP2 knockout Sprague-Dawley rat at 1 mg/kg, iv by LC-MS/MS analysis; assay type: ADME, organism-based, Plasma; parameters: time infinity, dose 1 mg/kg, route intravenous; conditions: Sprague-Dawley, plasma
[29] = Tmax in BCRP knockout Sprague-Dawley rat at 10 mg/kg, po by LC-MS/MS analysis; assay type: ADME, organism-based; parameters: dose 10 mg/kg, route oral; conditions: in vivo; how it was run: as §1
[30] = Half life in BCRP knockout Sprague-Dawley rat at 10 mg/kg, po by LC-MS/MS analysis; assay type: ADME, organism-based; parameters: dose 10 mg/kg, route oral; conditions: in vivo; how it was run: as §1
Rattus norvegicus [31] = test: Toxicity in MDR1A knockout Sprague-Dawley rat assessed as hypoactive behavior at 10 mg/kg, po after 1 to 2 hrs; assay type: organism-based; parameters: dose 10 mg/kg, route oral; conditions: in vivo; how it was run: as §2
[32] = Oral bioavailability in BCRP knockout Sprague-Dawley rat at 10 mg/kg by LC-MS/MS analysis; assay type: ADME, organism-based; conditions: in vivo; how it was run: as §1
[33] = AUC (infinity) in wild-type Sprague-Dawley rat at 1 mg/kg, iv by LC-MS/MS analysis; assay type: ADME, organism-based; parameters: time infinity, dose 1 mg/kg, route intravenous; conditions: plasma
[34] = AUC (infinity) in MDR1A knockout Sprague-Dawley rat at 1 mg/kg, iv by LC-MS/MS analysis; assay type: ADME, organism-based; parameters: time infinity, dose 1 mg/kg, route intravenous; conditions: plasma
[35] = Oral bioavailability in MDR1A knockout Sprague-Dawley rat at 10 mg/kg by LC-MS/MS analysis; assay type: ADME, organism-based; conditions: in vivo; how it was run: as §1
[36] = Oral bioavailability in MRP2 knockout Sprague-Dawley rat at 10 mg/kg by LC-MS/MS analysis; assay type: ADME, organism-based; conditions: in vivo; how it was run: as §1
[37] = Cmax in BCRP knockout Sprague-Dawley rat at 10 mg/kg, po by LC-MS/MS analysis; assay type: ADME, organism-based; parameters: dose 10 mg/kg, route oral; conditions: in vivo; how it was run: as §1
in vivo [38] = conditions: Sprague-Dawley, rat, po, 10 mg/kg; remark: listed apart in the source
[39] = Tmax in wild-type Sprague-Dawley rat at 10 mg/kg, po by LC-MS/MS analysis; assay type: ADME, organism-based; parameters: dose 10 mg/kg, route oral; conditions: in vivo; how it was run: as §1

With `CN(C)C(=O)C(CCN1CCC(O)(c2ccc(Cl)cc2)CC1)(c1ccccc1)c1ccccc1` [LOPERAMIDE] the bioavailability [1] was 16%, the AUC(0-inf) [2] was 0.161 µg·h/mL and the Activity (Rattus norvegicus [3]) was “Toxic”. For the same compound, the Cmax [4] was 0.226 µg/mL, the Vd [5] was 11.5 L/kg and the half-life [6] was 13 h. The AUC(0-inf) (in vivo [7]) was 1.02 µg·h/mL, the AUC(0-inf) (in vivo [8]) was 0.98 µg·h/mL and the Vd [9] was 21.2 L/kg. It also gave a half-life [10] of 1 h, a Cmax [11] of 0.09 µg/mL and a half-life [12] of 1.5 h. For the same compound, the Vd [13] was 7.9 L/kg, the Activity (Rattus norvegicus [14]) was “Toxic” and the Cmax [15] was 0.06 µg/mL. It also gave a Tmax [16] of 0.4 h, a Tmax [17] of 0.8 h and a half-life [18] of 1.1 h. For the same compound, the AUC(0-inf) (in vivo [19]) was 0.806 µg·h/mL, the Activity (Rattus norvegicus [20]) was “Toxic” and the Activity (Rattus norvegicus [21]) was “Toxic”. The Vd [22] was 9 L/kg, the half-life [23] was 13 h and the Activity (Rattus norvegicus [24]) was “Toxic”. For the same compound, the half-life [25] was 1.5 h, the AUC(0-t) at 4 h (in vivo [26]) was 0.184 µg·h/mL and the Activity (Rattus norvegicus [27]) was “Toxic”. For the same compound, the AUC(0-inf) [28] was 0.122 µg·h/mL, the Tmax [29] was 0.7 h and the half-life [30] was 15 h. For the same compound, the Activity (Rattus norvegicus [31]) was “Toxic”, the bioavailability [32] was 40% and the AUC(0-inf) [33] was 0.131 µg·h/mL. The AUC(0-inf) [34] was 0.243 µg·h/mL, the bioavailability [35] was 34% and the bioavailability [36] was 60%. It also gave a Cmax [37] of 0.069 µg/mL, an AUC(0-t) at 4 h (in vivo [38]) of 0.651 µg·h/mL and a Tmax [39] of 0.3 h.
